We go through ten compounds from ChEMBL document CHEMBL4414571, “Sordarin Diterpene Glycosides with an Unusual 1,3-Dioxolan-4-one Ring from the Zoanthid-Derived Fungus Curvularia hawaiiensis TA26-15” (2019).

≈ marks a conversion by molar mass, not a printed value.

For the assay, the system named is Candida albicans. Nature of the assay: Antifungal activity against Candida albicans ATCC 10231 by NCCLS-protocol based microplate reader analysis. The assay is classed as functional. In a few lines:
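Broth microdilution per NCCLS. Strains grown on potato dextrose agar; inoculum prepared from broth culture (28 °C, 48 h) and adjusted to 104 mycelial fragments/mL. Compounds from 100 μM DMSO stock were serially diluted in triplicate, spore suspension added to 200 μL final volume. Carbendazim served as positive control. Absorbance read at 492 nm after incubation; MIC calculated.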
`CO[C@@H]1[C@@H](C)O[C@@H](OC[C@@]23C[C@@H]4[C@H](C)CC[C@H]4[C@@]4(C=O)C[C@@H]2C=C(C(C)C)[C@@]34C(=O)O)[C@@H](O)[C@@]12OC(=O)[C@H](CCCCCCCC(=O)O)O2` had a minimal inhibitory concentration (MIC) of 3.7 µM (≈ 2.56 µg/mL).

Consider `CO[C@@H]1[C@@H](C)O[C@@H](OC[C@@]23C[C@@H]4[C@H](C)CC[C@H]4[C@@]4(C=O)C[C@@H]2C=C(C(C)C)[C@@]34C(=O)O)[C@@H](O)[C@@]12OC(=O)[C@H](CCCC(=O)O)O2`, for which the MIC worked out at 12 µM (≈ 7.62 µg/mL).

Regarding `CO[C@@H]1[C@@H](C)O[C@@H](OC[C@@]23C[C@@H]4[C@H](C)CC[C@H]4[C@@]4(C(=O)O)C[C@@H]2C=C(C(C)C)[C@@]34C(=O)O)[C@@H](O)[C@@]12OC(=O)[C@H](CCCCCCCC(=O)O)O2`, the MIC came out at 15 µM (≈ 10.6 µg/mL).

Take `CC(C)C1=C[C@H]2C[C@]3(C=O)[C@@H]4CC[C@@H](C)[C@H]4C[C@@]2(CO)[C@]13C(=O)O`: the MIC was found to be 18 µM (≈ 5.98 µg/mL).

With `CO[C@@H]1[C@@H](C)O[C@@H](OC[C@@]23C[C@@H]4[C@H](C)CC[C@H]4[C@@]4(C=O)C[C@@H]2C=C(C(C)C)[C@@]34C(=O)O)[C@@H](O)[C@@]12OC(=O)[C@H](CCCCCC(=O)O)O2`, inhibition of growth (MIC) required 8.7 µM (≈ 5.77 µg/mL).

For the compound `COC(=O)CCC[C@@H]1O[C@@]2(OC1=O)[C@H](O)[C@H](OC[C@@]13C[C@@H]4[C@H](C)CC[C@H]4[C@@]4(C=O)C[C@@H]1C=C(C(C)C)[C@@]34C(=O)O)O[C@H](C)[C@H]2OC`, the MIC amounted to 9.8 µM (≈ 6.36 µg/mL).

`COC(=O)CCCCCCC[C@@H]1O[C@@]2(OC1=O)[C@H](O)[C@H](OC[C@@]13C[C@@H]4[C@H](C)CC[C@H]4[C@@]4(C(=O)O)C[C@@H]1C=C(C(C)C)[C@@]34C(=O)O)O[C@H](C)[C@H]2OC`: the MIC is 13 µM (≈ 9.37 µg/mL).

`COC(=O)Nc1nc2ccccc2[nH]1` [CARBENDAZIM] came in with an MIC of 0.16 µM (≈ 0.0306 µg/mL).

Turning to `CC(C)C1=C[C@H]2C[C@]3(C(=O)O)[C@@H]4CC[C@@H](C)[C@H]4C[C@@]2(CO)[C@]13C(=O)O`, 24 µM (≈ 8.36 µg/mL) was the least that counted as inhibitory (MIC).

`COC(=O)CCCCCCC[C@@H]1O[C@@]2(OC1=O)[C@H](O)[C@H](OC[C@@]13C[C@@H]4[C@H](C)CC[C@H]4[C@@]4(C=O)C[C@@H]1C=C(C(C)C)[C@@]34C(=O)O)O[C@H](C)[C@H]2OC`: the MIC is 2.9 µM (≈ 2.04 µg/mL).

A word on the MIC: it is the lowest concentration that inhibits growth of the organism. Low readings indicate a more susceptible organism, high ones a less susceptible organism.
